Structures can show the parent of a compound that is named as a salt.
What was measured:
Trypanosoma brucei [1] = test: Trypanocidal activity against bloodstream form of Trypanosoma brucei 427 after 48 hrs; assay type: functional, organism-based; details: Trypanosoma brucei, 427, 48 h
L6 = test: Cytotoxicity against rat L6 cells after 6 days by Alamar blue assay; assay type: cell-based; details: L6, 144 h
Method in brief: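 Rat skeletal myoblast L6 cells seeded at 1 × 10^4 ml−1 in growth medium with a range of compound concentrations and held 6 days at 37 °C. Alamar Blue was then added and fluorescence read after a further 8 h. IC50 is the mean of triplicate experiments ± SEM.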

Trypanosoma brucei [2] = test: Antitrypanosomal activity against Trypanosoma brucei 427; assay type: functional, organism-based
[3] = Selectivity index, ratio of IC50 for rat L6 cells to IC 50 for Trypanosoma brucei 427; assay type: toxicity, cell-based; details: L6 cells versus Trypanosoma brucei 427, read-out: Selectivity Index
[4] = Selectivity index, ratio of IC50 for rat L6 cells to IC50 for chloroquine-resistant Plasmodium falciparum K1; assay type: toxicity, cell-based; details: read-out: Selectivity Index
Plasmodium falciparum = test: Antiplasmodial activity against chloroquine-resistant Plasmodium falciparum K1; assay type: functional, organism-based
Method in brief: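 K1 parasites grown in human A+ erythrocytes in RPMI 1640 with A+ serum and D-glucose; predominantly early ring-stage cultures used. Twofold serial dilutions run in duplicate from DMSO stocks (final DMSO ≤0.5%), at 2.5% haematocrit and 1% parasitaemia. Incubation was 48 h at 37 °C under 93% N2/3% O2/4% CO2. Growth was read as lactate dehydrogenase activity (APAD/NBT, 550 nm), and IC50 was taken by linear regression.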

| SMILES | IC50 (Trypanosoma brucei [1]) | IC50 (L6) | IC50 (Trypanosoma brucei [2]) | IC90 (Trypanosoma brucei [1]) | further results |
| --- | --- | --- | --- | --- | --- |
| CCC1=C[C@@H]2Cc3nc4cc(Cl)ccc4c(N)c3[C@H](C1)C2 [HUPRINE X HYDROCHLORIDE] | 840 nM | 12500 nM | 300 nM | – | – |
| CC1=CC2Cc3nc4cccc(F)c4c(N)c3C(C1)C2 (centres undefined) | 3710 nM | – | – | 15800 nM | – |
| Nc1c2c(nc3ccccc13)CC1C=C(c3ccccc3)CC2C1 (centres undefined) | 1650 nM | 3510 nM | – | 4700 nM | selectivity ratio [3]: 2.1; selectivity ratio [4]: 2.1; IC50 (Plasmodium falciparum): 7120 nM |
| CC1=CC2Cc3nc4cc(Cl)ccc4c(N)c3C(C1)C2 (centres undefined) | – | – | 300 nM | – | – |
| CC(C)C1=CC2Cc3nc4ccccc4c(N)c3C(C1)C2 (centres undefined) | – | – | 300 nM | – | – |
| C=CCC1=CC2Cc3nc4ccccc4c(N)c3C(C1)C2 (centres undefined) | – | – | 300 nM | – | – |
